This note sets out measurements from ChEMBL document CHEMBL5653614, “Rescue of fragile X syndrome phenotypes in Fmr1 KO mice by the small-molecule PAK inhibitor FRAX486” (Proc Natl Acad Sci U S A, 2013).

Active and inactive are the calls of the source. The rule behind the calls is not given here.

Data set [1] concerns Mus musculus. In words: Protective activity in FVB.129P2-Pde6b+ Tyr c-ch/AntJ wild type mouse assessed as decrease in stereotypy count at 20 mg/kg, sc for 5 days by open field assay. In kind it is functional, organism-based. The conditions noted are these: time 5.0 day. The gist of the method:
(§1)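 Adult male WT and Fmr1 KO mice dosed s.c. at 20 mg/kg or vehicle for 5 d; tested 4–5.5 h after dosing. Single mouse in a novel open field for 30 min, tracked by infrared sensors in 1-min bins; bar-graph values averaged over minutes 18–30. Mice beyond 2 SD in total distance, or immobile for 5 consecutive minutes, were excluded.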

In data set [2] the test system is Mus musculus. In words: Protective activity in Fmr1 knockout FVB.129P2-Fmr1tm1Cgr/J mouse model of Fragile X syndrome assessed as decrease in stereotypy count at 20 mg/kg, sc for 5 days by open field assay. As to conditions: time 5.0 day. In kind it is functional, organism-based. Put shortly: as §1
The subject of data set [3] is Mus musculus. In words: Anti-seizure activity against 124dB loud auditory stimulus induced Fmr1 knockout FVB.129P2-Fmr1tm1Cgr/J mouse model of audiogenic seizure assessed as decrease in sound-induced wild running at 10 mg/kg,sc for 8 hrs followed by audiogenic seizure induction by audiogenic seizure assay (Rvb=100%). In kind it is functional. More on the design: scale not given: the % may be the effect or the level left. The gist of the method:
(§2)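 Adult male mice (10–17 wk). Single s.c. dose (0, 10, 20 or 30 mg/kg) in 20% (wt/vol) hydroxypropyl-β-cyclodextrin vehicle; AGS induced 8 h later. Mouse acclimated 2 min in a clear acrylic two-chamber box, then exposed to a 124 dB sound. Scored as percentage of animals showing each sequential phase (wild running, seizure, death by respiratory arrest); χ2 test against vehicle.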

The test system of data set [4] is Mus musculus. The data set can be described thus: Protective activity in Fmr1 knockout FVB.129P2-Fmr1tm1Cgr/J mouse model of Fragile X syndrome assessed as decrease in distance travelled at 20 mg/kg, sc for 5 days and measured during 18 to 30 mins by open field assay. In kind it is functional, organism-based. As to conditions: time 5.0 day. The gist of the method: as §1

Data set [5] relates to Mus musculus. The data set can be described thus: Anti-seizure activity against 124dB loud auditory stimulus induced Fmr1 knockout FVB.129P2-Fmr1tm1Cgr/J mouse model of audiogenic seizure assessed as decrease in sound-induced wild running at 20 mg/kg,sc for 5 days followed by audiogenic seizure induction after 8 hrs post-treatment by audiogenic seizure assay (Rvb=100%). In kind it is functional. Further details: scale not given: the % may be the effect or the level left. The conditions noted are these: time 5 day. Put shortly: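 Adult male Fmr1 KO mice given 10 or 20 mg/kg s.c. daily for 5 d in 20% hydroxypropyl-β-cyclodextrin vehicle. AGS assay run 8 h after the final injection: 2 min acclimation in an acrylic chamber, then a 124 dB auditory stimulus. Incidence of wild running and seizure recorded; χ2 comparison with vehicle.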

Data set [6] has as its system Mus musculus. The data set can be described thus: Protective activity in FVB.129P2-Pde6b+ Tyr c-ch/AntJ wild type mouse assessed as motor coordination at 20 mg/kg, sc and measured for 4 to 5.25 hrs by rotarod test. In kind it is functional, organism-based. As to conditions: time 4-5.25 hrs. Put shortly: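 Adult male WT and Fmr1 KO mice tested 4–5.5 h after s.c. 20 mg/kg or vehicle. Latency to fall or jump off the rotating cylinder recorded (max 3 min). Three trials per mouse, 30–40 min apart; per-mouse average latency compared.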
(In general: In the rotarod test animals must keep their balance on a rotating rod.)

Data set [7] deals with Mus musculus. The data set can be described thus: Protective activity in Fmr1 knockout FVB.129P2-Fmr1tm1Cgr/J mouse assessed as decrease in apical dendritic spine density in layer II/III pyramidal neurons segment 5 at 20 mg/kg, sc and measured after 8 hrs by Golgi-Cox technique analysis. In kind it is functional, organism-based. The gist of the method:
(§3)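 Adult male WT and Fmr1 KO FVB mice given 20 mg/kg s.c. or vehicle; brains collected 8 h later and Golgi stained. Apical dendrites of layer II/III pyramidal neurons in temporal cortex, originating 50–100 µm from the soma, were divided into ten 10-µm segments and spines counted. 40–60 neurons from 4–6 mice per group; one-way ANOVA.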

For data set [8], the system named is Mus musculus. In words: Protective activity in Fmr1 knockout FVB.129P2-Fmr1tm1Cgr/J mouse model of Fragile X syndrome assessed as motor coordination at 20 mg/kg, sc and measured for 4 to 5.25 hrs by rotarod test. In kind it is functional, organism-based. The conditions noted are these: time 4-5.25 hrs. The gist of the method: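 Adult male Fmr1 KO mice (FVB background, 10–17 wk old) got FRAX486 s.c. at 20 mg/kg as a 2 mg/mL solution in 20% (wt/vol) hydroxypropyl-β-cyclodextrin; vehicle-only controls. Rotarod was run 4–5.5 h after dosing. Latency to fall or jump off the rotating cylinder was recorded, with a maximum of 3 min. Three trials 30–40 min apart were averaged per mouse.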

The test system of data set [9] is Mus musculus. The data set can be described thus: Protective activity in Fmr1 knockout FVB.129P2-Fmr1tm1Cgr/J mouse assessed as decrease in apical dendritic spine density in layer II/III pyramidal neurons segment 4 at 20 mg/kg, sc and measured after 8 hrs by Golgi-Cox technique analysis. In kind it is functional, organism-based. Put shortly:
as §3

Data set [10] has as its system Mus musculus. The data set can be described thus: Protective activity in Fmr1 knockout FVB.129P2-Fmr1tm1Cgr/J mouse model of Fragile X syndrome assessed as decrease in counterclockwise revolutions at 20 mg/kg, sc for 5 days by open field assay. In kind it is functional, organism-based. The conditions noted are these: time 5.0 day. The gist of the method: as §1
A short description of data set [11]: Drug uptake in FVB.129P2 mouse plasma at 20 mg/kg,sc for 5 days and measured after 24 hrs by LC-MS/MS analysis. In kind it is ADME, organism-based. The conditions noted are these: in vivo, 120 h, time 5 day. The gist of the method:
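Mice dosed s.c. at 20 mg/kg once daily for up to 5 d; plasma and forebrain sampled 24 h after the last injection. Brain homogenized in 2 volumes of cold PBS; levels measured by LC-MS/MS. n = 3–4, mean ± SEM.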

In data set [12] the test system is Mus musculus. In words: Anti-seizure activity against 124dB loud auditory stimulus induced Fmr1 knockout FVB.129P2-Fmr1tm1Cgr/J mouse model of audiogenic seizure assessed as decrease in sound-induced seizure at 30 mg/kg,sc for 8 hrs followed by audiogenic seizure induction by audiogenic seizure assay (Rvb=100%). In kind it is functional. More on the design: scale not given: the % may be the effect or the level left. The gist of the method:
as §2

Data set [13] is described as follows: Toxicity in Fmr1 knockout FVB.129P2-Fmr1tm1Cgr/J mouse assessed as body weight change at 20 mg/kg,sc for 21 days. The conditions noted are these: in vivo, 504 h, time 21 day. In kind it is organism-based.
Data set [14] has as its system Mus musculus. In words: Protective activity in Fmr1 FVB.129P2-Pde6b+ Tyr c-ch/AntJ wild type mouse assessed as change in basal dendritic spine density in cortical neuron at 20 mg/kg, sc and measured after 8 hrs by Golgi-Cox technique analysis. In kind it is functional, organism-based. The conditions noted are these: Cortical neurone.
Data set [15] deals with Mus musculus. The data set can be described thus: Protective activity in Fmr1 knockout FVB.129P2-Fmr1tm1Cgr/J mouse model of Fragile X syndrome assessed as increase in testicular weight at 20 mg/kg, sc for 21 days. In kind it is functional, organism-based. The conditions noted are these: time 21.0 day.
Data set [16] has as its system Mus musculus. In words: Protective activity in FVB.129P2-Pde6b+ Tyr c-ch/AntJ wild type mouse assessed as decrease in horizontal movements at 20 mg/kg, sc for 5 days and measured for 30 mins by open field assay. In kind it is functional, organism-based. The conditions noted are these: time 5.0 day. The gist of the method:
as §1

In data set [17] the test system is Mus musculus. The data set can be described thus: Anti-seizure activity against 124dB loud auditory stimulus induced Fmr1 knockout FVB.129P2-Fmr1tm1Cgr/J mouse model of audiogenic seizure assessed as decrease in sound-induced death due to respiratory arrest at 10 to 30 mg/kg,sc for 8 hrs followed by audiogenic seizure induction by audiogenic seizure assay. The conditions noted are these: dose 10-30 mg/kg. In kind it is functional, organism-based. Put shortly: as §2

A short description of data set [18]: Tmax in FVB.129P2 mouse plasma at 20 mg/kg,sc by LC-MS/MS analysis. In kind it is ADME, organism-based. Put shortly: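 WT FVB.129P2 mice received a single s.c. injection of 20 mg/kg FRAX486 in 20% (wt/vol) hydroxypropyl-β-cyclodextrin. Blood was collected at time points from 15 min to 24 h, n = 2–3 per point. Plasma drug levels were quantified by LC-MS/MS and reported as mean ± SEM.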

Take `CCn1c(=O)c(-c2ccc(Cl)cc2Cl)cc2cnc(Nc3ccc(N4CCNCC4)c(F)c3)nc21`: the outcome in the data set with Mus musculus [1], in the data set on Mus musculus [2], in the data set with Mus musculus [4], in the data set with Mus musculus [9], in the data set with Mus musculus [10] and in the data set with Mus musculus [16] was Active. Further, the Activity in the data set on Mus musculus [3] was 80%; in the data set on Mus musculus [5], 54%; in the data set with Mus musculus [12], 0%; in [13] it was “Non-Toxic”; in the data set on Mus musculus [17], “Dose-Dependent Effect”. In addition, the outcome in the data set with Mus musculus [6], in the data set with Mus musculus [7], in the data set with Mus musculus [8], in the data set with Mus musculus [14] and in the data set on Mus musculus [15] was inactive. For the same compound, the Drug uptake result in data set [11] is “Active”. Also, in data set [18], the Tmax was 15 min.

As a reminder, the Tmax is the time at which the peak concentration occurs.
